“Also recorded” adds a separate entry of the source.
What was measured:
[1] = test system: B16-F10 melanoma cells; experiment: B16-F10 syngeneic lung metastasis model; assay type: in vivo, mouse; conditions: TNP-470 30 mg/kg every other day x 6, day 15
In short: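 Female C57BL/6NTac mice (8/group) received B16-F10 melanoma cells by tail vein. Cells were grown in DMEM with 5% FBS at 37°C under 5% CO2. Dosing began 24 h after injection: saline vehicle, test compound 25 mg/kg Q4D × 3, and a reference METAP2 inhibitor 30 mg/kg Q2D × 6. Lungs were excised on day 15 and visible metastases counted by stereomicroscope. Two-tailed Student t test.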

[2] = test system: HUVEC; experiment: HUVEC proliferation; assay type: cell-based, human; conditions: 72 hours
In short: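 HUVEC were grown in EBM-2/EGM-2 with 2% FBS and 2X gentamicin, seeded at 5,000 cells/well and left overnight. Compounds were diluted in DMSO, then in the same medium (final DMSO 0.1%). After 72 h at 37°C, CellTiter 96 Aqueous One reagent was added for 3 h at 37°C and A490 read. The mean A490 of highest-concentration wells was subtracted, and IC50 came from a four-parameter variable-slope log(inhibitor)-response fit.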

[3] = cited from earlier work
[4] = biological target: METAP1 (Homo sapiens, UniProt P53582); experiment: METAP1 aminopeptidase enzyme activity assay; assay type: biochemical; conditions: up to 1000 nmol/L
[5] = biological target: T1, METAP2 (Homo sapiens, UniProt P50579); experiment: METAP2 aminopeptidase enzyme activity assay; assay type: biochemical
[6] = test system: panel of enzymes (n = 6); experiment: Off-target selectivity screening, enzyme panel; assay type: biochemical; conditions: up to 10 μmol/L
[7] = test system: panel of receptors/transporters (n = 38); experiment: Off-target selectivity screening, receptor/transporter binding panel; conditions: up to 10 μmol/L
[8] = Particle size by dynamic light scattering; assay type: physicochemical; conditions: 5% aqueous mannitol, monomodal
[9] = test system: EO771 tumors; experiment: EO771 triple-negative breast cancer allograft model; assay type: in vivo, mouse; conditions: 24 mg/kg SC, Q4D
In short: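 Female C57Bl/6j mice, ovariectomized at 4 weeks, had EO771 cells implanted into the fourth mammary fat pad at about 18 weeks under ether anesthesia. At about 20 mm3, mice (8/group) began s.c. vehicle (5% mannitol/water, Q4D) or test compound (24 mg/kg, Q4D × 4). Tumors were excised on day 15 and formalin-fixed, paraffin-embedded. Sections were immunostained for Ki67 or CD31, scored as positive cells per tissue area. Volume: two-way ANOVA with Sidak. Staining: unpaired t test.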

[10] = test system: BT-474 tumors; experiment: BT-474 HER-2+, estrogen receptor-positive breast cancer xenograft model; assay type: in vivo, mouse; conditions: 6, 12 mg/kg, s.c., every four days
In short: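 Female athymic nude mice got a 90-day 0.72 mg β-estradiol pellet s.c. Three days later, 2 × 10^7 cells in 50% Matrigel/50% RPMI1640 went into the fourth mammary fat pad. Mice were randomized at tumors >95 mm3 (8/group). Test compound, freshly prepared in 5% mannitol/water, was given s.c. Q4D × 9. Tumor volume was analysed by mixed-effects model with Dunnett comparisons.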

[11] = test system: cathepsin isoforms L, H, C, K, and B; experiment: Enzyme-mediated metabolism of SDX-7320 in vitro; assay type: in vitro ADME, human; conditions: 0.5 mg/mL SDX-7320, 37°C, LC/MS
[12] = biological target: cathepsin S (CTSS) (Homo sapiens, UniProt P25774); experiment: Enzyme-mediated metabolism of SDX-7320 in vitro; assay type: in vitro ADME; conditions: 0.5 mg/mL SDX-7320, 37°C, LC/MS
[13] = CNS exposure; assay type: in vivo; conditions: rat, intravenous, equimolar small molecule doses
In short: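 Plasma and CSF levels of the small-molecule inhibitor were measured in rats after intravenous dosing of the polymer conjugate, the free inhibitor or a comparator inhibitor, all at equimolar small-molecule doses. CSF was sampled near plasma Tmax. For the rapidly metabolised comparator, its active metabolite (M-IV) was measured rather than the parent.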

[14] = Long-term chemical stability at ambient conditions; assay type: physicochemical
[15] = test system: BT-474 tumors; experiment: RNA sequencing of BT-474 xenograft tumors; assay type: in vivo, mouse; conditions: 12 mg/kg, RNA-seq versus vehicle
In short: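 Orthotopic BT-474 tumors came from estrogen-supplemented nude mice dosed s.c. every four days with 12 mg/kg test compound (n = 5) or vehicle (n = 6). At necropsy, tumor portions were snap-frozen and stored at −80°C for RNA isolation and sequencing. Differentially expressed genes versus vehicle were identified, then pathway enrichment analysis was run (pathways with P ≤ 0.01 reported).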

[16] = Rat functional observation battery; assay type: in vivo; conditions: single dose 3, 10 and 30 mg/kg, 12 and 36 hours post-dose, GLP
In short: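 Under GLP, male experimentally naïve CD [Crl:CD(SD)] rats, about 8 weeks old, received a single s.c. dose of 3, 10 or 30 mg/kg (ten/group). A functional observation battery was run pre-dose (day −1) and at 12 and 36 h post-dose. Mortality, clinical observations and body weights were also recorded.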

[17] = biological target: T1, METAP2; experiment: In vitro competition binding to METAP2; conditions: competition with biotinylated SDX-9280
[18] = test system: MDA-MB-231 tumors; experiment: MDA-MB-231 TNBC model in chick embryos; assay type: in vivo, chick embryo; conditions: 15, 90 μg
In short: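 MDA-MB-231 cells were inoculated into fertilized White Leghorn eggs on embryonic day E9. From E11, embryos received vehicle, test compound (15 or 90 μg, every four days, two doses) or paclitaxel positive control (2.1 μg, every other day, four doses). Metastatic invasion into the lower chorioallantoic membrane was assessed. Tumors were dissected on E19.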

T1 sequence (P50579 whole entry): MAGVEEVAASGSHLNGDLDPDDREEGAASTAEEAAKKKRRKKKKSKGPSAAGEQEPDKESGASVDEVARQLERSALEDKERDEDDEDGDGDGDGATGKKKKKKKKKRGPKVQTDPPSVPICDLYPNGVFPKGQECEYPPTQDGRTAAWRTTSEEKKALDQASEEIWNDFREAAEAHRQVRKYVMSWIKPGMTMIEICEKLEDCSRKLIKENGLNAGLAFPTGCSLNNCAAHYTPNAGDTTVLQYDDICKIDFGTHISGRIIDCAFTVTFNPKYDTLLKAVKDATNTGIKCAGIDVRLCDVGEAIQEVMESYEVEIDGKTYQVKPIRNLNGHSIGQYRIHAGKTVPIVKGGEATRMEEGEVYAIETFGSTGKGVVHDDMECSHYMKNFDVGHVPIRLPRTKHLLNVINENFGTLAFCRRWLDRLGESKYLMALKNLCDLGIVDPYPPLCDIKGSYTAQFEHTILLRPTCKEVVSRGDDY
cathepsin S (CTSS), sequence (P25774 115-331): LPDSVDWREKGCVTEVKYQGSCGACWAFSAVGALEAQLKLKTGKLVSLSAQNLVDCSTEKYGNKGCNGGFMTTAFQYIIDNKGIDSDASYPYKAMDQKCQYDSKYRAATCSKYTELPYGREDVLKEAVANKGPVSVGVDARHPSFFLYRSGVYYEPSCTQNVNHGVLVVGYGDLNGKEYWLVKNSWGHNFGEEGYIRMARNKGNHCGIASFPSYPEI

CO[C@@H]1[C@H](OC(=O)NC(=O)CCl)CC[C@]2(CO2)[C@H]1[C@@]1(C)O[C@@H]1CC=C(C)C [TNP-470, O-(chloroacetyl-carbamoyl) fumagillol]
outgrowth of B16-F10 melanoma cells in the lungs [1]: identical degree of inhibition
fold less potent than SDX-7539 in HUVEC growth [2]: approximately 3 fold
potency in vitro, fold higher than the natural product fumagillin [3]: 50 fold
Inhibition of METAP1 aminopeptidase activity [4]: neither compound inhibited METAP1
time dependence of IC50 against METAP2 ([5]; hallmark of irreversible enzyme inhibitors): time-dependent shifts in IC50

CO[C@@H]1[C@H](OC(=O)N[C@H]2CC[C@H](N)CC2)CC[C@]2(CO2)[C@H]1[C@@]1(C)O[C@@H]1CC=C(C)C.O=S(=O)(O)c1ccccc1 (relative stereo) [SDX-9402, Fumagill-6-yl N-(trans-4-aminocyclohexyl)carbamate benzenesulfonic acid salt]
Off-target activity at enzymes [6]: No effect was observed
Off-target activity at receptors/transporters [7]: No effect was observed

Glycine, N-(2-methyl-1-oxo-2-propen-1-yl)glycyl-L-phenylalanyl-L-leucyl-, 4-nitrophenyl ester, polymer with N-(2-hydroxypropyl)-2-methyl-2-propenamide, reaction products with (3R,4S,5S,6R)-5-methoxy-4-[(2R,3R)-2-methyl-3-(3-methyl-2-buten-1-yl)-2-oxiranyl]-1-oxaspiro[2.5]oct-6-yl N-(trans-4-aminocyclohexyl)carbamate [SDX-7320]
particle size distribution Z-average [8]: 10 nm
EO771 tumor growth [9]: significantly inhibited tumor growth
CD31 staining of dissected EO771 tumors ([9]; anti-angiogenic activity): reduced staining
Ki67 staining of dissected EO771 tumors ([9]; anti-proliferative activity): reduced staining
inhibition of BT-474 tumor growth [10]: significant, dose-dependent inhibition
release of SDX-7539 from SDX-7320 by cathepsins L, H, C, K, and B [11]: catalytic activity against SDX-7320
release of SDX-7539 from SDX-7320 by cathepsin S [12]: most active isoform; also recorded: highest activity
CSF levels of SDX-7539 when dosed as the PDC compared with unconjugated small molecule or TNP-470 [13]: marked reduction in CSF levels
long-term chemical stability [14]: > 48 months
expression of hypoxia-regulated genes including HIF1α in BT-474 tumors [15]: significantly reduced
neurobehavioral FOB findings [16]: No signs of abnormal CNS-related behavioral toxicity; also recorded: no significant behavioral abnormalities
binding to METAP2 by competition ELISA [17]: inactive
metastasis of MDA-MB-231 tumors (human DNA in lower chorioallantoic membrane) ([18]; every four days, two doses): significantly inhibited metastasis
MDA-MB-231 tumor blood vessel density (angiogenesis) ([18]; two days prior to termination): significant decrease in blood vessel density
Inhibition of METAP2 aminopeptidase enzyme activity ([5]; up to 10 μg/ml): inactive

Reference: publication PMC11063762 (Molecular Cancer Therapeutics, 2024)
